# Only a selection was taken, and hits are over-represented in it overall.
# HUVEC inhibit – inhibitors of human endothelial cell proliferation; HUVEC proliferation, CellTiter-Glo luminescence, 72 h; active compounds read low; actives 1.1% (n = 86,000); viability, % at 10 µM (by protocol);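 active = viability at or below 30%; inactive = viability above 30%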;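 note: 100% = median luminescence of DMSO-only cell control wells on each plate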
# bCat KO growth – beta-catenin-lacking colon tumor cell growth suppression | viability, % at 10 µM | HCT116 beta-catenin knockout viability, CellTiter-Glo, 60 h; active compounds read low | actives 1.5% (n = 140,000);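 active = viability at or under a set limit, the compound median less 4 SD, cut at about 6% in these data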;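 note: 0% = Hyamine 1622 control at 20 µM and 100% = untreated cell control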
# H69AR growth 86K – blocks growth of human H69AR lung tumor cells. H69AR lung tumor viability, ATP luminescence, 72 h; active compounds read low. viability, % at 10 µM. actives 6% (n = 85,000). AID 598;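 active = viability at or below 40%; inactive = viability above 40%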;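 note: multidrug resistant small cell line overexpressing MRP-1 efflux transporter; 100% = mean luminescence of untreated control wells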
# Fibroblast inh – blocks proliferation of human lung fibroblasts. LL 47 human lung fibroblast viability, ATP luminescence; active compounds read low. actives 1.1% (n = 85,000). AID 719. viability, % at 10 µM;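 active = viability at or below 50% in the single dose screen; inactive = viability above 50%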;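 note: compound exposure lasted 72 h before the ATP readout; 100% = median luminescence of untreated cell-only wells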
#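 Material: human lung fibroblast line LL 47, low passage; Evaluation: viability percentage against median untreated-cell control; Buffer or medium: 15% FBS in IMEM; Incubation: 72 h compound exposure at 37 °C after overnight plating; Dosing: 0.1% DMSO in all compound wells; Measured by: CellTiter-Glo luminescence.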
# HCT116 PTEN-null – suppresses growth of cells with PTEN deletion. HCT116 PTEN-null viability, CellTiter-Glo, 60 h; active compounds read low. viability, % at 10 µM. actives 1.2% (n = 140,000). AID 827;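 active = viability at or below a set limit, 4 SD under the median of all tested compounds, cut at about 3.7% in these data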;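 note: PTEN knockout HCT116 line with beta catenin targeted HCT116 as companion control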
# The depositor's hits bear a star; . = no result given.
SMILES,HUVEC inhibit,bCat KO growth,H69AR growth 86K,Fibroblast inh,HCT116 PTEN-null
Cc1cc(C)n(-c2nc(Nc3ccccc3C(F)(F)F)nc(-n3nc(C)cc3C)n2)n1,15.3*,2.9*,8.1*,26.7*,3.5*
C=CCNC(=O)C1CC(=O)N(c2ccc(OCC(=O)Nc3ccc(Cl)c(C(F)(F)F)c3)cc2)C1 (stereo not drawn),80.3,1.9*,13.8*,97.9,1.9*
CN=C1S/C(=C\c2ccc(N3CCOCC3)cc2C)C(=O)N1C,.,101.4,.,.,96.2
CCN(CC(=O)Nc1ccc2c(c1)CCC2)Cc1nc2ccccc2c(=O)[nH]1,83.9,75.3,33.2*,85.5,70.7
Cc1cc(Cl)ccc1NC(=S)Nc1cccnc1,91.6,94.0,88.4,100.7,92.8
Cc1ccc(-n2c(-c3ccc(Br)cc3)c[n+]3c2CCc2ccc4cccnc4c2-3)cc1,13.9*,1.5*,2.8*,21.1*,0.8*
O=Cc1c(Sc2ccccc2)nc2ccccn2c1=O,69.0,46.1,2.6*,64.3,60.1
CCOc1ccc(N2C(=O)c3ccc(C(=O)OCc4c(C)noc4C)cc3C2=O)cc1,41.6,98.6,35.8*,72.3,98.5
CC(C(=O)NC(=O)NCc1ccccc1)N1C(=O)c2ccccc2C1=O (stereo not drawn),93.5,0.9*,94.4,100.2,0.9*
Clc1ccc(C(c2nnnn2C2CCCC2)N2CCN(Cc3ccncc3)CC2)cc1 (stereo not drawn),.,78.2,.,.,72.9
CS(=O)(=O)N1CCC(C(=O)N2CCC(Cc3ccccc3)CC2)CC1,102.9,94.7,79.4,111.4,89.3
CC(C)(C)OC(=O)N[C@@H](Cc1ccccc1)c1nnc(S(=O)(=O)Cc2cccc(F)c2)o1,55.5,78.8,1.0*,19.9*,82.9
Cc1cc(NC(c2ccc(Cl)cc2)c2ccc3cccnc3c2O)no1 (stereo not drawn),10.7*,4.3*,47.6,8.1*,10.0
Cc1ccc(-c2cc3c(nn2)-c2ccccc2C3=O)cc1,58.1,.,12.5*,47.3*,.
CCCC(=O)Nc1nc2ccc(S(=O)(=O)N3CCCCC3)cc2s1,53.9,32.8,19.6*,47.5*,31.5
O=C(COc1ccccc1)Nc1nnc(-c2ccc3c(c2)CCCC3)o1,91.3,102.5,76.0,98.5,107.6
CCOC(=O)CSC1=C(C#N)C(c2ccc(C)s2)CC(=O)N1 (stereo not drawn),50.6,13.5,35.3*,57.2,16.3
COC(=O)c1c(NC(=O)CSc2nc3ccccc3c(=O)n2Cc2ccco2)sc(C)c1C,.,40.6,.,.,60.8
O=C(Oc1oc(-c2ccco2)nc1C=Nc1ccccc1)c1ccco1,87.1,101.2,38.8*,85.8,94.6
CC(C)(C)c1cc(NC(=O)CCSc2nnc3ccccn23)cc(C(C)(C)C)c1,46.2,38.2,53.3,46.2*,49.5
COc1ccc2cc3c(N)nn(C(=O)C4CCC(C(C)(C)C)CC4)c3nc2c1 (stereo not drawn),.,24.8,.,.,16.4
COc1ccc(-c2onc(C)c2-c2ccccc2)c(O)c1,84.6,49.6,31.3*,95.4,51.5
Cc1ccc(-c2nnn(CC(=O)N(CC(=O)NCC3CCCO3)c3ccc(F)c(Cl)c3)n2)o1 (stereo not drawn),90.2,101.8,86.3,97.8,96.0
Cc1ccc(C(=O)CSc2nnc(-c3cccnc3)n2N)cc1,78.2,58.9,27.3*,94.1,53.8
CCOC(=O)c1c(NC(C)=O)sc2c(OC)c(Br)ccc12,79.6,62.1,37.5*,94.3,76.3
SMILES,HUVEC inhibit,bCat KO growth,H69AR growth 86K,Fibroblast inh,HCT116 PTEN-null
CCN(CC)CCNc1ccc(CO)c2sc3ccccc3c(=O)c12,.,1.9*,.,.,1.9*
CCc1nc(SCC(=O)N2CCCc3ccccc32)c2oc3ccccc3c2n1,74.5,47.9,69.3,95.0,36.3
O=C(CO/N=C/c1cccc([N+](=O)[O-])c1)Nc1ccc2ccccc2c1,88.6,96.0,68.1,107.7,103.6
CCNc1nc(NCC)nc(-n2nc(C)cc2C)n1,101.9,94.8,4.7*,88.9,88.5
CCCCOc1c(Br)cc(/C=N/O)cc1OCC,20.7*,94.1,2.0*,88.6,90.1
O=C1C=C(O)CC(c2ccco2)C1 (stereo not drawn),90.3,95.8,92.6,97.8,110.4
Cc1ccc(NC(=O)Nc2nnc(CSCCOc3ccc(Cl)cc3)s2)cc1,.,81.0,.,.,97.6
CC(C)n1c(SCC(=O)Nc2nc3c(s2)CCCC3)nc2c1c(=O)n(C)c(=O)n2C,78.9,67.3,33.5*,93.0,70.7
CCOC(=O)Cc1csc(NC(=O)c2ccc3c(c2)OCO3)n1,103.9,93.1,87.6,104.5,99.2
Cc1cc(N2CCOCC2)ccc1/C=C\[N+](=O)[O-],.,4.4*,.,.,10.0
CC12CC3CC(C)(C1)CC(C(=O)NC(=S)N1CCCCC1)(C3)C2,.,69.0,.,.,64.2
COc1cccc(-c2nc(-c3ccc(NC(=O)Cc4ccccc4OC)cc3)no2)c1,100.6,85.3,107.0,97.2,71.8
CC1CCCN(S(=O)(=O)c2ccc(NC(=O)Cn3nnc(-c4ccccc4F)n3)cc2)C1 (stereo not drawn),63.2,96.3,44.7,98.2,105.5
COCCn1c(-c2ccc(OC(F)(F)C(F)C(F)(F)F)cc2)nc2c1c(=O)[nH]c(=O)n2CC(C)C (stereo not drawn),105.2,64.5,39.4*,93.7,58.0
CN(C)CCCN1c2ccccc2CCc2ccc(Cl)cc21,59.0,1.7*,95.7,63.9,1.6*
O=C(N/N=C/c1ccncc1)c1ccccc1OCc1ccc(Br)cc1,.,38.5,.,.,40.6
Cc1cc(NCCCn2ccnc2)n2nc(C)c(-c3ccc(Cl)cc3)c2n1,2.3*,5.5*,1.1*,14.9*,3.9
CCOC(=O)N1CCN(S(=O)(=O)c2ccc(C(=O)NNc3nc4c(C)cccc4s3)cc2)CC1,.,11.1,.,.,10.9
O=C(Nn1c(O)c(C=C2N=c3ccccc3=N2)sc1=S)c1ccccc1,83.9,102.8,89.5,92.2,110.1
CC1=C/C(=N\OC(=O)/C=C/c2ccccc2)C(C)=CC1=O,.,47.3,.,.,51.9
CN(C)CCCN(C(=O)c1ccc2c(c1)CCCC2)c1nc2c(F)cccc2s1,.,29.3,.,.,15.8
CC1=C(NCCc2ccccc2)CCC1=O,96.3,92.6,101.2,99.1,96.4
Cc1ccc2nc(N(CCCN(C)C)C(=O)c3cc4ccccc4oc3=O)sc2c1,.,84.4,.,.,90.2
NC(=O)C1(N2CCCCC2)CCN(C(=O)c2cccn3c(=O)c4cc(Cl)ccc4nc23)CC1,80.6,78.2,106.6,94.7,68.7
CN1CCN(c2nc(-c3ccccc3)nc3c2oc2ccccc23)CC1,23.7*,.,87.4,83.6,.
SMILES,HUVEC inhibit,bCat KO growth,H69AR growth 86K,Fibroblast inh,HCT116 PTEN-null
N#Cc1cc2ccccc2nc1SCC(=O)Nc1ccc(S(=O)(=O)N2CCCC2)cc1,76.2,61.5,52.6,87.7,67.8
COC(=O)C(C(=O)Nc1ccc(OC)cc1)C1CCCCCC1 (stereo not drawn),75.2,42.7,21.1*,82.5,49.1
COc1ccc(-c2cc(C(=O)OCC(=O)c3cccc([N+](=O)[O-])c3)c3cc(C)ccc3n2)cc1,.,98.9,.,.,103.2
O=C(Nc1ccc2nc(-c3ccc(Br)o3)[nH]c2c1)c1ccco1,69.1,103.6,51.2,114.3,92.5
COC(=O)[C@@]1(Cc2ccc(OC)cc2)[C@@H]2C(=CC(=O)[C@H]2CC(=O)C(=O)N2CCCC2)CN1C(=O)c1ccccc1,.,1.9*,.,.,2.0*
Cc1ccc(N(C(=O)Cn2nnc(-c3ccc(C)o3)n2)C(C(=O)NC2CCCC2)c2ccco2)cc1 (stereo not drawn),47.7,84.8,.,60.7,92.8
CCc1nnc(NC(=O)CSc2nnc(Cc3ccccc3)n2-c2ccccc2)s1,91.7,98.4,86.5,93.5,104.0
CCOc1cccc(CNc2ccc(O)cc2)c1OCc1ccc(Cl)cc1,.,0.8*,.,.,1.9*

# Source: PubChem (SRMLSC)
